HNF4A DNA FP – change in binding of human HNF4A to DNA, primary screen, biochemical, fluorescence polarization, FITC-DNA; 1 h; activity change, % at 10 µM; 360,000 tested, 0.3% active; in the data active means activity change above about 30%, passing the limit was not always enough
CSN inh – inhibitors of CSN-mediated cullin deneddylation, primary screen, biochemical, fluorescence polarization, uHTS; AID 651999, 2013; inhibition, % at 12.5 µM; Purified CSN, SCF-Nedd8-OG deneddylation; 360,000 tested, 0.38% active; COP9 signalosome complex subunit 5 (Homo sapiens), Q92905;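 active means pattern-corrected inhibition above about 35%, with an unprinted fluorescence ratio check between 0.5 and 1.5, limit read from the data, passing the limit was not always enough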;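 further: 0% = enzyme with substrate and 100% = substrate without enzyme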
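Assay system: purified human Csn5 enzyme expressed in HEK293T cells; measure: % inhibition; also added: SCFSkp2-Nedd8OG substrate at 10 nM final; technique: fluorescence polarization; times: reaction 90 min, room temperature; medium: Tris buffer pH 7.5, NaCl, DTT, Tween-20, trehalose, ovalbumin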
Rev-erbA mod – modulators of Rev-erb alpha DNA binding, primary screen, biochemical, FITC-DNA, fluorescence polarization, uHTS; Nuclear receptor subfamily 1 group D member 1 (Homo sapiens), P20393; Rev-erbα–FITC-DNA binding, 90 min; activity, % at 10 µM; 370,000 tested, 0.79% active; AID 1259318, 2017;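 active means activity above about 14%, limit read from the data; passing the limit was not always enough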;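 further: 0% = DMSO wells with 35 nM protein and 100% = DMSO wells with 750 nM protein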
Target sequence (P20393 whole entry, looked up): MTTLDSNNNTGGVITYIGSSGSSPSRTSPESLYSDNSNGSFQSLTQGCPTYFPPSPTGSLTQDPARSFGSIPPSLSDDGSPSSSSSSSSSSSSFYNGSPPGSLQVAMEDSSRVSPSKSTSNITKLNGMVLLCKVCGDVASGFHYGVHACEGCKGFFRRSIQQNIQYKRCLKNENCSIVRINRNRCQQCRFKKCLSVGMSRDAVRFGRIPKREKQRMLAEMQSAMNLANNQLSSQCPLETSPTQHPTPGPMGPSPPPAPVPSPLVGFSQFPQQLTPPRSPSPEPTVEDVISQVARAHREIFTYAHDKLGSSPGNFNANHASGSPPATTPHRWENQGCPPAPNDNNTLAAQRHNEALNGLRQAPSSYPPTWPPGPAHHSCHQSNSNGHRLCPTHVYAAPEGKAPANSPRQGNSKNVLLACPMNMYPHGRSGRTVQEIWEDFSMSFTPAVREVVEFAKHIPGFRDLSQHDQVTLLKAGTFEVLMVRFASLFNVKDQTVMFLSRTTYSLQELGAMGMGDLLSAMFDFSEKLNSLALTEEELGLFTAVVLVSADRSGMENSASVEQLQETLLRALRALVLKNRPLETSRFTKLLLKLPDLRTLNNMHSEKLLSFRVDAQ
aDG glyco up – activators of alpha-DG glycosylation, primary screen, uHTS, Pro5-aDG cells, AlphaScreen; alpha-DG glycosylation AlphaScreen (IIH6); 0% Pro5, 100% B10-LARGE cell signal; activation, % at 10 µM; 360,000 tested, 0.22% active; AID 624168, 2012;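 active means activation of at least 8% versus controls, or a plate z-score of at least 8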;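 further: Pro5 are CHO cells carrying HIG-tagged alpha-DG that lacks glycosylation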
Rev-erbA confirm – modulators of Rev-erb alpha DNA binding, confirmation, biochemical, FITC-DNA, fluorescence polarization, single point | shares compounds with Rev-erbA mod | 90 min | activation, % at 25 µM | 3,000 tested, 61% active;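 active means activation at or above a set limit, or at least 3 SD above the negative control mean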;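 further: 0% = 35 nM protein with DMSO and 100% = 750 nM protein high control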
RORg counter – modulation of RORgamma DNA binding, dose response, counter-screen for Rev-erb alpha modulator project, biochemical, fluorescence polarization, FITC-DNA; purified RORgamma protein-FITC-DNA binding; IC50, µM; shares compounds with Rev-erbA mod; 910 tested, 8% active;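 active means Compounds whose fitted half-maximal concentration for disrupting protein-DNA binding is below 10 micromolar; the record names Rev-erb in its text, so the target is in doubt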
* hit, by the source's call; i = inactive; . = no result shown. Most compounds without a hit are left out; they make up all but 1.5% or so of the library.

SMILES	HNF4A DNA FP	CSN inh	Rev-erbA mod	aDG glyco up	Rev-erbA confirm	others
Cc1sc2nc(SCC(=O)NCc3ccco3)n(CCc3ccccc3)c(=O)c2c1C	6	4	61*	0	62*	RORg counter=i
COc1ccc(CN2C(=O)c3ccnn3CC2(C)c2nnnn2-c2c(C)cccc2C)cc1 (stereo not drawn)	.	.	-1	.	.
CC(=O)c1sc(NC(=O)COc2ccc(Br)cc2)nc1C	3	7	43*	0	49*	RORg counter=>40
COc1ccc(C(=O)Nc2sc3c(c2C(=O)NCc2ccco2)CCCC3)cc1OC	-2	-3	26*	0	13
CN(C(=O)CNC(=O)c1ccccc1OCC(=O)Nc1ccc(I)cc1)c1ccccc1	.	.	7	.	.
COc1ccc(-n2c3c(cc(C(=O)Nc4cccc(C)n4)c2=O)C(=O)CC(C)(C)C3)cc1	1	4	33*	0	14
COc1ccc(C(=O)c2[nH]c(N)c(C(=O)c3ccccc3)c2-c2ccc(OC)c(OC)c2)cc1	.	.	0	.	.
CCOc1ccc(-n2c(SCC(=O)Nc3ccc(S(=O)(=O)Nc4nccs4)cc3)nnc2-c2ccco2)cc1	.	.	3	.	.
c1ccc(-c2cnn3c(-c4ccccc4)c(-c4ccccc4)nc3n2)cc1	-95	-95	123*	1	8
COc1cc2cc(C(=O)N(C)Cc3ccccc3)[nH]c2cc1OC	0	-1	31*	0	12
CCOC(=O)C(CN1CCCC1)c1ccccc1 (stereo not drawn)	2	-4	21*	0	6
O=c1c2ccccc2[nH]n1[C@@H](Cc1ccccc1)Cn1cc(-c2ccc(-c3ccccc3)cc2)nn1	.	.	-2	.	.
CCOc1ccc(C(=O)Nc2sc3c(c2C(=O)OC)CC(C)(C)NC3(C)C)cc1	-1	-5	70*	1	-9
CN1CCS/C1=C\C=C1/SC(=S)N(CC(=O)O)C1=O	154	-71	293*	0	173*	RORg counter=>40
O=C(NC1CCCCCCC1)c1cc(COc2ccc3ncccc3c2)on1	0	4	0	2	.
COC(=O)c1sc(NC(=O)C(C)C)c(C(=O)OC)c1C	0	-4	22*	0	5
Cc1nc(N2CCN(c3ccccn3)CC2)c2c(C)c(C(=O)N3CCN(c4cccc(Cl)c4)CC3)sc2n1	-1	1	73*	0	50*	RORg counter=>40
O=C(Cc1ccccc1)Nc1ccc2c(c1)OC1(CCCC1)O2	-3	3	1	0	.
Nn1c(SCC(=O)N2CCOCC2)nnc1-c1cc(-c2ccc(F)cc2)n[nH]1	.	.	3	.	.
COc1cc2c(cc1OC)CN(C(=O)CSc1nc(N)c(C#N)cc1C#N)CC2	8	8	37*	0	47*	RORg counter=>40
COC(=O)CSc1nc2cc3c(cc2cc1C)OCCO3	4	0	5	0	.
Cc1ccc(-c2c(C#N)c(N)n(-c3ccccc3)c(=O)c2C#N)cc1	-1	-3	0	0	.
O=C(Nc1ccc(Br)cc1)OCCN1CCCC12CCC(c1ccccc1)CC2 (stereo not drawn)	.	.	4	.	.
COc1ccc(-c2nc(-c3cccs3)c(-c3cccs3)[nH]2)cc1OC	6	1	44*	0	64*	RORg counter=>40
O=C([C@@H]1C[C@H]1c1ccccc1)N1CC[C@H]2[C@H](CCCN2Cc2ccc(F)cc2)C1	.	.	-4	.	.
SMILES	HNF4A DNA FP	CSN inh	Rev-erbA mod	aDG glyco up	Rev-erbA confirm	others
CCC(=O)c1ccc(OCC(=O)Nc2ccccc2C(=O)NC2CC2)cc1	-4	5	22*	0	96*	RORg counter=i
O=C(Nc1cccc(C(F)(F)F)c1)OCCCN1CCC2(CCC(c3ccccc3)CC2)C1=O (stereo not drawn)	.	.	-2	.	.
C/C(N)=C(/C#N)C(=O)CSc1nc2ccccc2c(=O)n1-c1ccc(C)c(Cl)c1	5	2	78*	0	31*	RORg counter=i
Cc1ccc(CNC(=O)OC(C)(C)C)c(/C=C/S(=O)(=O)NCCc2ccccc2)c1	.	.	0	.	.
CCOC(=O)[C@@]12CN(C(=O)OC(C)(C)C)CC=C1N(Cc1ccc(OC)cc1)C(=O)[C@H]2CC(=O)NCC12CC3CC(CC(C3)C1)C2	.	.	-2	.	.
Cc1ccc(C(=O)N(C)[C@H]2C[C@H]3c4[nH]c5c(-c6ccc7c(c6)OCO7)cccc5c4CCN3C[C@H]2[C@H](C)O)cc1	.	.	9	.	.
COc1cccc(-c2cc(C(=O)Nc3cc(C)n(Cc4ccc(Cl)cc4)n3)no2)c1	0	2	-5	0	.
Cc1nc2c(ccc3nc(NC(=O)c4ccc5c(c4)OCCO5)sc32)s1	21	45*	56*	0	27*
CCN1/C(=C/C=C/c2oc3ccc(-c4ccccc4)cc3[n+]2CC)Oc2ccc(-c3ccccc3)cc21	-98	-104	139*	0	135*	RORg counter=i
COc1ccc(NC(=O)COc2nc3ccccc3nc2N2CCOCC2)c(OC)c1	0	-10	24*	0	10
O=C(CCSc1nnc2ccc3ccccc3n12)Nc1ccc(F)cc1	-4	5	44*	0	22*
CCc1sc(C(=O)Nc2ccc(N3CCOCC3)cc2)cc1C	11	-2	5	0	.
O=C(CSc1ncnc2c1sc1ccccc12)Nc1ccc(Br)cc1	6	1	293*	0	195*	RORg counter=>40
Cc1nc2ncc(Br)cc2[nH]1	1	-12	-1	0	.
O=C(Nc1nc2ncccn2c1-c1ccc(F)c(F)c1)c1ccc(F)cc1	.	.	-2	.	.
COCCn1c(N)c(C(=O)NCC2CCCO2)c2nc3ccccc3nc21 (stereo not drawn)	-1	9	0	0	.
COc1cccc(C(=O)Nc2nnc(-c3ccc(OC)cc3OC)s2)c1	0	3	32*	0	15
CCc1cc(=O)oc2cc3occ(C)c3cc12	-2	-9	-5	0	.
Cc1cc2ccccc2nc1SCC(=O)N1c2ccccc2CC1C (stereo not drawn)	-4	-1	147*	0	-2
Cc1cc(C(=O)N2CCN(S(C)(=O)=O)CC2)sc1-c1ccccc1	20	2	41*	0	35*
COc1ccc(C2C(C(=O)N3CCC(C)CC3)CC(=O)N2c2ccc(OC)cc2)cc1 (stereo not drawn)	.	.	0	.	.
COc1ccccc1N1C(=O)S/C(=C\c2cc(C)n(C)c2C)C1=O	0	23	6	1	.
CCOC(=O)c1sc(NC(=O)C(C)C)c(C#N)c1C	14	4	47*	0	26*
Cc1ccsc1S(=O)(=O)n1c(CN2CCOCC2)nc2ccccc21	.	.	-5	.	.
CC(=O)N1CCN(C(=O)CCn2nnc3ccccc32)CC1	.	.	-1	.	.
CCOc1ccc(C(=O)Nc2ccc(C(F)(F)F)n(C)c2=O)cc1	-1	7	35*	0	8
COc1ccc(Cl)cc1CC1(C)C(=O)Nc2ccc(-c3ccccc3OC)cc21 (stereo not drawn)	0	4	50*	0	55*	RORg counter=>40
